Test results as given in ChEMBL document CHEMBL1833953, “Design, synthesis, and evaluation of a novel dual FMS-like tyrosine kinase 3/stem cell factor receptor (FLT3/c-KIT) inhibitor for the treatment of acute myelogenous leukemia” (J Med Chem, 2011).

What was measured:
[1] = Half life in iv dosed rat; format: ADME, organism-based; settings: in vivo
MV4-11 = assay: Cytotoxicity against human MV411 cells
[2] = biological target: Mast/stem cell growth factor receptor Kit (Homo sapiens, UniProt P10721); assay: Displacement of [33P]ATP from human recombinant c-KIT domain after 20 mins by scintillation counting
Sequence of Mast/stem cell growth factor receptor Kit (P10721 whole entry, the tested form may be a part): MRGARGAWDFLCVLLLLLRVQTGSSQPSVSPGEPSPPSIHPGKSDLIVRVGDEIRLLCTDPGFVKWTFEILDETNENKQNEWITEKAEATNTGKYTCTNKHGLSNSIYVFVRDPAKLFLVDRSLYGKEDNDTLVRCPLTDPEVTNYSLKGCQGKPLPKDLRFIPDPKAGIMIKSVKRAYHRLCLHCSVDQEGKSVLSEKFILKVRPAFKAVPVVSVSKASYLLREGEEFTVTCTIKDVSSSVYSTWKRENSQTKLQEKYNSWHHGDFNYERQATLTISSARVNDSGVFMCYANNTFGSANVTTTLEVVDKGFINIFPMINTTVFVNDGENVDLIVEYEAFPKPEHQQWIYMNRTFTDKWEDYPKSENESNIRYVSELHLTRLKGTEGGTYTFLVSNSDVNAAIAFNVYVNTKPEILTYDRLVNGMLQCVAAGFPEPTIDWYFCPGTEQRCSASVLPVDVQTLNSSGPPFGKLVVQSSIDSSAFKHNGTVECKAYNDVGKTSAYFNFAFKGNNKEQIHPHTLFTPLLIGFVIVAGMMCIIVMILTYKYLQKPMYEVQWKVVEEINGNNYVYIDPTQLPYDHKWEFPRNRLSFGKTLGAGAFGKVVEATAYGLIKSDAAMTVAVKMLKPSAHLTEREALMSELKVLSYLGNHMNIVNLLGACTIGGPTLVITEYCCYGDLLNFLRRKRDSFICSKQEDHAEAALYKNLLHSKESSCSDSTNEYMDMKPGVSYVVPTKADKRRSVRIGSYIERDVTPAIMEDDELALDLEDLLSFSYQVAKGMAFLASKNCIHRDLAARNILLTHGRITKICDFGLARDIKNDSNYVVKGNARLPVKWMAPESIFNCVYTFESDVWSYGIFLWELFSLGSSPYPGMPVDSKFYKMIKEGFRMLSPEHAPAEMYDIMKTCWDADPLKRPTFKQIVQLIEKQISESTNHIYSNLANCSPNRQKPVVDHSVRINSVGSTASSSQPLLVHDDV
Procedure, shortened: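 Radiometric kinase assay run in 100 mM HEPES pH 7.5 with 10 mM MgCl2, 25 mM NaCl, 0.01% BSA, 1 mM DTT and 0.5 mg/mL polyE4Y. Enzyme was 5 nM c-KIT with 700 μM 33P-ATP; inhibitor was added from DMSO. The reaction was started with ATP/substrate, run 20 min, stopped with 20% TCA/4 mM ATP, filtered, washed with 5% TCA and counted by scintillation.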

[3] = Clearance in iv dosed rat; format: ADME, organism-based; settings: in vivo
[4] = biological target: T1, Receptor-type tyrosine-protein kinase FLT3 (Homo sapiens, UniProt P36888); assay: Displacement of [33P]ATP from human recombinant FLT3 domain after 20 mins by scintillation counting
T1 sequence (P36888 whole entry): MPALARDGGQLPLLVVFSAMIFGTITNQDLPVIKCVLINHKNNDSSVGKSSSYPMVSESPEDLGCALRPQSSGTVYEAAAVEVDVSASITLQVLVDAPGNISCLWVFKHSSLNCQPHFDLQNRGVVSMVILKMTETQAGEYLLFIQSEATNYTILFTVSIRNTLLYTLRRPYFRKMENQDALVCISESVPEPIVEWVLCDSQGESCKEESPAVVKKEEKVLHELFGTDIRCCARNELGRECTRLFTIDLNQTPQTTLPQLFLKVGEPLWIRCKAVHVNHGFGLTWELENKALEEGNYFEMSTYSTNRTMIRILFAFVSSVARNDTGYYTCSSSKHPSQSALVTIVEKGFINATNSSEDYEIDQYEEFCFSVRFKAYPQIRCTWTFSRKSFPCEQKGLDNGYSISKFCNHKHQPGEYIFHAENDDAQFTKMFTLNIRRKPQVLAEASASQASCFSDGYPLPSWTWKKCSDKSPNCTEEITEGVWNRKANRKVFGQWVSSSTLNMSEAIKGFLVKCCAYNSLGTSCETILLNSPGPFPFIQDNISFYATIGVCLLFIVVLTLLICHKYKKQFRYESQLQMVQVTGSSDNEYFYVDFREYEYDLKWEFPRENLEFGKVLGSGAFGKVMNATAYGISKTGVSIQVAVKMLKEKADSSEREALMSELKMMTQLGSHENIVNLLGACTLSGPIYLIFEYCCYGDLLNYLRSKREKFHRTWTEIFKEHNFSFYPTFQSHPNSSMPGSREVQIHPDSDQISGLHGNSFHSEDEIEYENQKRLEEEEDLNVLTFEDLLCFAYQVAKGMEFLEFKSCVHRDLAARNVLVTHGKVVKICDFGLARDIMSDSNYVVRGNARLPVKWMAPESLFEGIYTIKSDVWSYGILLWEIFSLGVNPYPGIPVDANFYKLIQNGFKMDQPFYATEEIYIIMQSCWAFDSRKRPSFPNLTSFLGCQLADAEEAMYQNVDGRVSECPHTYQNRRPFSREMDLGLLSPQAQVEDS

Aurora kinase A = biological target: T2, Aurora kinase A (Homo sapiens, UniProt O14965); assay: Inhibition of Aurora A by spectrophotometry
T2 sequence (O14965 whole entry): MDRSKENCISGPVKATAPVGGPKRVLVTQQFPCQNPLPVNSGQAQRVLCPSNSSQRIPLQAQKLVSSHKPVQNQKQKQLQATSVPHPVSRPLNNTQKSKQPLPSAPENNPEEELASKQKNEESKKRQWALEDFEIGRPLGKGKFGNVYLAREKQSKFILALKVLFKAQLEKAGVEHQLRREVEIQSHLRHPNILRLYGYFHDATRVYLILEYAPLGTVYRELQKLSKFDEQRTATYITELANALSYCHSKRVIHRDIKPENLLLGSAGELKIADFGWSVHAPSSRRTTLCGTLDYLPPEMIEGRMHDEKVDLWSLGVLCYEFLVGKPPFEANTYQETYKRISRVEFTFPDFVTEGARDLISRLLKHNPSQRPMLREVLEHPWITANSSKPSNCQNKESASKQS

[5] = biological target: Tyrosine-protein kinase JAK2 (Homo sapiens, UniProt O60674); assay: Inhibition of JAK2 by spectrophotometry
Sequence of Tyrosine-protein kinase JAK2 (O60674 whole entry): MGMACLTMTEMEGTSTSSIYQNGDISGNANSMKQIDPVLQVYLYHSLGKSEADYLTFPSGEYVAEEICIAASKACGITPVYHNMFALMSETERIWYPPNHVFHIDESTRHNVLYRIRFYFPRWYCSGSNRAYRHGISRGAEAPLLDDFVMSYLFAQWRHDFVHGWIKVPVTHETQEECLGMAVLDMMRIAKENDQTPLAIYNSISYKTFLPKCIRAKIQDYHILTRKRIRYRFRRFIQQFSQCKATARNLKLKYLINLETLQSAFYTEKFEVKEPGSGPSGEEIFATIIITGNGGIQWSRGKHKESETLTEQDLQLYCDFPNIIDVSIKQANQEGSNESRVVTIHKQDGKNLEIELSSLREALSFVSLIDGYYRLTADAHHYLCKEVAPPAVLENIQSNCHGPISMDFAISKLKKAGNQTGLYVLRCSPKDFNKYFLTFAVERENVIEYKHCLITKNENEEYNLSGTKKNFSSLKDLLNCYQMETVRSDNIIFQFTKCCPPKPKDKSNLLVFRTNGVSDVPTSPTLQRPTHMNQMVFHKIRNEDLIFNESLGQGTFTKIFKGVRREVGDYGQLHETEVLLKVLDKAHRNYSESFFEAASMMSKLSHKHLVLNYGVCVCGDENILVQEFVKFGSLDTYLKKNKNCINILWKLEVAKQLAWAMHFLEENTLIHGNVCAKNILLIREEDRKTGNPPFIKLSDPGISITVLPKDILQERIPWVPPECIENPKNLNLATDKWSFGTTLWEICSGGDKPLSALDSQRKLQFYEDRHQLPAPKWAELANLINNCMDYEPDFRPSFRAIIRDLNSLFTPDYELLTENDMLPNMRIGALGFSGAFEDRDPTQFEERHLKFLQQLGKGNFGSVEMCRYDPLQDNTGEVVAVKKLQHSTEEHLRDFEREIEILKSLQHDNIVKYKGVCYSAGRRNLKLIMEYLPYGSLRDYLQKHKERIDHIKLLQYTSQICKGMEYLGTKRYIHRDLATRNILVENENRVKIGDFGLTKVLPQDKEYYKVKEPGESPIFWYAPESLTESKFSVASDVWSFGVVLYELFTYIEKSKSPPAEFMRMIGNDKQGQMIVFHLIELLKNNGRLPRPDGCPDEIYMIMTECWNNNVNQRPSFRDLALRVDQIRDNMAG

[6] = biological target: T3, Interleukin-1 receptor-associated kinase 4 (Homo sapiens, UniProt Q9NWZ3); assay: Inhibition of IRAK4 by spectrophotometry
T3 sequence (Q9NWZ3 whole entry): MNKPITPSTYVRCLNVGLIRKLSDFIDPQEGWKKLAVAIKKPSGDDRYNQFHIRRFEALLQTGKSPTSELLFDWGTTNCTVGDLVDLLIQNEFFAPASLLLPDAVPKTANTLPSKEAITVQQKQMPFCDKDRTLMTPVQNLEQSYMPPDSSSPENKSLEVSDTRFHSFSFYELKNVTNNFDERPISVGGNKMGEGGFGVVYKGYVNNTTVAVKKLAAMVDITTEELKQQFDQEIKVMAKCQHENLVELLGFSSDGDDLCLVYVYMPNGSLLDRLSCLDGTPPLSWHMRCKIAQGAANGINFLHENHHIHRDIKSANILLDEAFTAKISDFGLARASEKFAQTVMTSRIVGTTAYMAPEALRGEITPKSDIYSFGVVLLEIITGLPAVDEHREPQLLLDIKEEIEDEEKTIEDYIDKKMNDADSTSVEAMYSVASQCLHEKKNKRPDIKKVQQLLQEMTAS

Structure (SMILES) | half-life [1] | Ki [2] | clearance [3] | Ki [4] | Ki (Aurora kinase A) | Ki [5] | Ki [6] | IC50 (MV4-11)
CC(=O)Nc1cccc(Nc2nc(N)n(-c3ccccn3)n2)c1 | 2.81 h | 180 nM | 44.6 mL/min/kg | – | – | – | – | 15 nM
N#Cc1ccc(-n2nc(Nc3ccccc3Cl)nc2N)nc1 | – | – | – | 15 nM | > 2500 nM | > 4000 nM | 36 nM | –
Nc1nc(Nc2cc(N3CCOCC3)ccc2F)nn1-c1ccccn1 | – | 37 nM | – | 12 nM | > 3000 nM | 590 nM | 440 nM | –
Nc1nc(Nc2ccc(C(=O)N3CCOCC3)cc2)nn1-c1ccccn1 | 2.22 h | 21 nM | 4.4 mL/min/kg | – | – | – | – | 2 nM
Nc1nc(Nc2ccc(C(=O)NCCN3CCOCC3)cc2)nn1-c1ccccn1 | 1.61 h | – | 63.9 mL/min/kg | – | – | – | – | 0.9 nM
Nc1nc(Nc2ccc(OCCCN3CCOCC3)cc2)nn1-c1ccccn1 | 0.93 h | < 50 nM | 67.2 mL/min/kg | – | – | – | – | –
COc1ccc(N2CCOCC2)cc1Nc1nc(N)n(-c2ccccn2)n1 | – | 60 nM | – | 6 nM | > 4000 nM | > 4000 nM | 160 nM | –
Nc1nc(Nc2ccc(N3CCOCC3)cc2)nn1-c1ccccn1 | 2.84 h | – | 31.1 mL/min/kg | – | – | – | – | 2 nM

The next lines start with results.

half-life [1] | Ki [2] | clearance [3] | Ki [4] | Ki (Aurora kinase A) | Ki [5] | Ki [6] | Structure (SMILES) | IC50 (MV4-11)
2.48 h | < 50 nM | 174 mL/min/kg | < 1 nM | – | – | – | CN1CCC(c2cccc(Nc3nc(N)n(-c4ccccn4)n3)c2)CC1 | < 1 nM
– | 270 nM | – | 1 nM | 2100 nM | > 4000 nM | 78 nM | COc1ccccc1Nc1nc(N)n(-c2cc(NCCN(C)C)ncn2)n1 | –
– | 9 nM | – | 2.8 nM | 103 nM | 67 nM | 43 nM | COc1ccc(Nc2nc(N)n(-c3ccccn3)n2)cc1OC | –
